CHT inh = inhibitors of human choline transporter CHT | CHT-expressing cells, membrane potential dye, choline response; active compounds read low | 310,000 tested, 0.86% active | Q9GZV3 | B-score at 10 µM;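 active = B-score over 3 SD under the library average, and starting fluorescence ratio not unusually high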;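 note: choline stimulus applied at its EC90 after an EC20 pre-addition; B-score computed on integrated fluorescence ratio after choline addition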
Cl transport mod = modulators of human KCC2 chloride dependent transport | Q9H2X9 | KCC2 cells, thallium flux FluoZin-2 fluorescence | B-score of Tl+ flux slope (higher = more flux/activation; lower = inhibition) at 10 µM | 190,000 tested, 2.2% active;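 active = thallium flux slope and its plate-corrected score both differing from the plate sample mean at a set confidence after two filtering rounds, in either direction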;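 note: slope of fluorescence scaled to starting intensity during 10 to 20 s after thallium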
CHT PAM = human CHT allosteric activation | Q9GZV3 | CHT-expressing cells, membrane potential dye, choline EC20; active compounds read high; LV-AA mutant CHT in HEK293 cells | B-score at 10 µM | 310,000 tested, 0.49% active | AID 488977;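 active = initial fluorescence not abnormally high and integrated response B-score, plate-corrected, over 3 SD above library mean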
Rad51 HR inh = blocks human Rad51 in homologous recombination; Q06609; hRad51 DNA strand exchange, fluorescence dequenching; inhibition, % at 10 µM; 200,000 tested, 0.085% active; AID 1385;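 active = inhibition above 40% at the single screening dose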;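 note: 0% = DMSO control wells and 100% = blanks with heterologous ssDNA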
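Material: human Rad51–ssDNA filaments; Probe or stimulus: labelled 47-mer dsDNA for strand exchange; Doses: single 10 µM dose; Incubation: 37 °C 15-min filament assembly, 30-min compound preincubation, 15-min exchange; Technique: FRET fluorescence dequenching, excitation 485 nm, emission 520 nm; Measure: Fluorescence-based percent inhibition, control- and blank-normalised; Benchmarks: plate control and blank wells.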
KCC2 sec1 = confirmation of human KCC2 transport modulators. shares compounds with Cl transport mod. HEK293-KCC2, thallium flux, FluoZin2 fluorescence; active compounds read high. normalised thallium flux (F/F0 slope) at 10 µM. 3,700 tested, 15% active. AID 1713;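 active = thallium flux slope above the same plate's solvent-only control mean plus 3 SD; inconclusive = the two replicate wells disagree; inactive = no significant difference from solvent-only control wells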
KCC2 bumet counter = thallium flux persisting under bumetanide in KCC2 cells, counter-screen secondary assay; shares compounds with Cl transport mod; HEK293-KCC2 + bumetanide/ouabain, thallium flux FluoZin2; active compounds read high; normalized thallium flux at 10 µM; 3,700 tested, 49% active;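 active = thallium entry rate above the same plate's blocked-transporter control wells by more than 3 SD; inconclusive = the two repeat wells disagree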;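 note: raw slope of fluorescence over initial fluorescence between 10 and 20 s after thallium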
KCC2 sec2 = confirmation of human KCC2 transport modulators | shares compounds with Cl transport mod | normalized thallium flux at 10 µM | 3,700 tested, 23% active | HEK293-KCC2, thallium flux FluoZin2 fluorescence; actives lie on both sides; F/F0 rise rate, 10–20 s post-thallium | AID 1715;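 active = thallium flux slope more than 3 SD above or below the plate's solvent-only control mean, mostly below; inconclusive = the two repeat wells disagreed; inactive = no significant shift from solvent-only controls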;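 note: raw slope with 0.1% DMSO as baseline and bumetanide as block control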
HEK293 Tl flux = counter-screen for KCC2 modulators: effect in parental HEK293 cells | shares compounds with Cl transport mod | thallium flux FluoZin2, ouabain; baseline-ratio fluorescence slope, 10–20 s after thallium | thallium flux rate (normalised fluorescence) at 10 µM | 3,700 tested, 46% active;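 active = thallium flux rate significantly above the same plate's solvent-only control wells, beyond their mean plus 3 SD; inconclusive = the two replicate wells gave conflicting results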
KCC2 ouabain = KCC2 (human) modulation, ouabain retest; shares compounds with Cl transport mod; raw Tl+ flux slope (below DMSO = inhibition, above = activation) at 10 µM; 3,700 tested, 48% active; HEK293-KCC2, thallium flux FluoZin2 fluorescence; bidirectional: low = inhibitor, high = activator;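 active = thallium flux slope beyond 3 SD from same-plate DMSO control mean in most replicates, usually higher, sometimes lower; inconclusive = repeat tests gave conflicting results; inactive = no significant difference from controls in most replicates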;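 note: slope of initial-normalized fluorescence between seconds 10 and 20 after thallium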
HEK counter2 = parental HEK flux effect, counter-screen 2 | shares compounds with Cl transport mod | HEK293 parental, thallium flux FluoZin-2 fluorescence slope | thallium flux slope at 10 µM | 3,700 tested, 33% active;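 active = thallium flux slope above the same plate's solvent-control mean plus 3 SD in both duplicate wells; inconclusive = duplicate wells that disagreed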;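 note: run without ouabain in cells lacking the KCC2 cotransporter; slope of fluorescence scaled to its starting value between 10 and 20 s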
* marks the source's active call; other numbers are inactive results; i = inactive; ? = inconclusive; . = no result given. This is a sample that favours compounds with a hit; in the whole collection about 2.6% have one here.

SMILES	CHT inh	Cl transport mod	CHT PAM	Rad51 HR inh	KCC2 sec1	KCC2 bumet counter	KCC2 sec2	HEK293 Tl flux	KCC2 ouabain	HEK counter2
Cc1ccc(C)c(SCC(=O)Nc2cccc(S(=O)(=O)NC3=NCCCCC3)c2)c1	i	-1.96	i	.	.	.	.	.	.	.
O=C1CC2(CCN(C(=O)c3ccccc3Br)CC2)Oc2ccccc21	i	.	i	.	.	.	.	.	.	.
O=C(CSc1nc2cc(Cl)ccc2c(=O)n1Cc1ccco1)Nc1ccc(S(=O)(=O)N2CCOCC2)cc1	i	4.36*	i	1.2	0.00735	0.0141*	0.0339	0.0185*	?	0.0152*
N#C/C(=C\c1cccs1)C(=O)Nc1nccs1	i	9.99*	i	-0.3	0.0123*	0.0186*	0.0352	0.013*	?	0.0119*
Nc1c2c(nc3ccccc13)N(c1ccccc1)CC2	i	.	i	5.5	.	.	.	.	.	.
COc1cccc(/C=C2/C(=O)NN(c3ccc(Br)cc3)C2=O)c1O	-6.85*	.	i	.	.	.	.	.	.	.
CCCCCSc1nnc(-c2cc(Br)ccc2N)c(=O)[nH]1	i	.	i	1.7	0.00738	?	0.0324	?	?	0.0102
O=C(Nc1nnc(-c2ccc(Cl)cc2)o1)C1CCCCC1	i	5.26*	i	8.8	0.00545	0.0217*	0.035	0.0151*	0.0285*	0.018*
CC1CC(=O)c2cnc(Nc3cccc(C(F)(F)F)c3)nc2C1 (stereo not drawn)	i	-2.98*	i	3.4	0.0122*	?	0.0338	0.00814	0.0227	0.0106
CN(C1CCCCC1)S(=O)(=O)c1cccc(C#N)c1	i	-0.889	i	14.7	.	.	.	.	.	.
COc1ccc(OCC(=O)Nc2ccccc2O)cc1	i	-0.0647	i	-0.4	.	.	.	.	.	.
CC(C)n1c(=S)[nH]c2scc(-c3cccs3)c2c1=O	i	110*	i	4.1	0.0233*	0.0923*	0.0883*	0.09*	0.0926*	0.0847*
COc1ccccc1S(=O)Cc1ccc(C(=O)NCCc2ccc(Cl)cc2)o1 (stereo not drawn)	i	.	i	-3.5	.	.	.	.	.	.
Cc1nc2c(cnn2-c2ccccc2Cl)c(=O)n1-c1ccc(N2CCC(C)CC2)cc1	i	.	i	1.0	0.00917	0.00694	0.0329	0.00791	0.0204	0.0106
Cc1ccccc1-n1c(-c2csc3ccccc23)n[nH]c1=S	i	14.5*	i	0.9	0.0157*	0.0453*	0.031	0.0152*	0.0429*	?
Cc1ccc(NS(=O)(=O)c2ccc(OCC(=O)NCc3ccncc3)cc2)cc1	i	0.559	i	6.1	.	.	.	.	.	.
Cc1[nH]n(-c2ccccc2)c(=O)c1/C=N/N(C)c1ccccc1	i	22*	i	8.9	0.00668	0.0501*	0.0452*	0.0324*	0.0444*	0.0354*
O=C(O)CC1NC(=O)N(C2CCCCC2)C1=O (stereo not drawn)	i	-0.386	i	8.0	.	.	.	.	.	.
CC1CCc2sc(C(=O)N(C)CC(=O)Nc3ccc(N4CCOCC4)cc3)cc2C1 (stereo not drawn)	i	.	i	.	.	.	.	.	.	.
O=C(N/N=C/c1ccc(Br)o1)c1cc([N+](=O)[O-])cc([N+](=O)[O-])c1	i	12*	i	8.0	?	0.0238*	0.0277	0.00982*	0.0263*	?
NC(=O)NCCN1CCN(c2ncc(C(F)(F)F)cc2Cl)CC1	i	0.727	i	2.6	.	.	.	.	.	.
COc1cc(NC(=O)CCc2nnc3ccc(N4CCN(C)CC4)nn23)cc(OC)c1	i	.	i	.	.	.	.	.	.	.
CN1CCN(C(=S)NC(=O)c2ccc(Cl)cc2)CC1	.	13.7*	.	1.1	0.00664	0.02*	0.0335	0.0176*	0.0286*	0.0166*
COc1cccc(OCC(=O)NNC(=O)C(=O)Nc2ccc(OC)cc2OC)c1	i	.	i	.	.	.	.	.	.	.
O=C(c1ccc(F)cc1)N1CCN(c2ccc([N+](=O)[O-])cc2-n2cccc2)CC1	i	-3.72*	i	13.1	0.00925	0.005	0.0359	0.0069	0.0194	0.0111
SMILES	CHT inh	Cl transport mod	CHT PAM	Rad51 HR inh	KCC2 sec1	KCC2 bumet counter	KCC2 sec2	HEK293 Tl flux	KCC2 ouabain	HEK counter2
O=C(COc1ccc(/C=N/NC(=O)c2ccncc2)cc1)Nc1ccc([N+](=O)[O-])cc1	i	.	i	.	.	.	.	.	.	.
COCCN(C(=O)COC(=O)Cc1cccc(OC)c1)c1c(N)n(CC(C)C)c(=O)[nH]c1=O	i	.	i	.	.	.	.	.	.	.
CC(C)CC(CC(C)C)=NNC(=O)c1ccc2c(c1)OCO2	i	3.94*	i	6.9	0.00609	0.0049	0.0289	0.00799	0.0177	0.0098
O=C(CNC(=O)c1cccs1)N/N=C/c1c(F)cccc1Cl	i	.	i	.	.	.	.	.	.	.
CC(/C=C/c1ccccc1)=N/NC(=O)c1cccc(Br)c1	i	10.5*	i	-87.3	0.0112	0.0368*	0.0304	0.0371*	0.0299*	0.0136*
CC(=O)c1ccc(N2CCN(c3ccc(C(F)(F)F)cn3)CC2)cc1	i	0.0143	i	-5.8	.	.	.	.	.	.
CC1(C)N(O)CC(c2cccs2)=[N+]1[O-]	i	2.9*	i	4.9	0.00817	0.00537	0.0284	0.00666	0.0204	0.00992
O=C(CSc1nnc(COc2cccc3cccnc23)o1)c1ccc(F)cc1	i	.	i	3.9	0.00672	0.00523	0.0333	0.00348	0.0151*	0.0111
Cc1ccnc(NC(=O)c2cc(-c3ccc(Cl)s3)nc3ccccc23)c1	i	.	i	.	.	.	.	.	.	.
COc1ccc(CCNC(=O)CSc2nnc(-c3ccco3)c(-c3ccco3)n2)cc1OC	i	.	i	.	.	.	.	.	.	.
O=C(CN1CCN(c2ccccc2F)CC1)c1c[nH]c2ccc(F)cc12	i	-3.99*	i	2.2	0.00728	0.0108*	0.0313	?	0.0176*	0.0101
CC(C)[C@H](NC(=O)N1CCn2c1nc1ccccc12)C(=O)NCC1CCCO1 (stereo partly drawn)	i	.	i	.	.	.	.	.	.	.
O=C(Nc1ccccc1C(=O)N/N=C/c1ccco1)c1ccc(F)cc1	i	16.9*	i	.	0.0156*	0.0635*	0.0354	0.0232*	?	0.0123*
O=C(O)CSc1ncnc2sc3c(c12)CCCC3	i	11.6*	i	-2.8	0.00605	0.00651*	?	0.00993*	0.0176	0.00928
Cn1c(=O)c2c(nc(SCC(=O)NCc3ccco3)n2C)n(C)c1=O	i	5.08*	i	-11.6	0.0066	0.00366	0.032	0.00735	0.0183	0.00973
COc1ccc(C(=O)NC2CCCc3ccccc32)cc1Br (stereo not drawn)	i	.	i	.	.	.	.	.	.	.
